Experimental data published in ChEMBL document CHEMBL1124712, “Pre- and postsynaptic dopaminergic activities of indolizidine and quinolizidine derivatives of 3-(3-hydroxyphenyl)-N-(n-propyl)piperidine (3-PPP). Further developments of a dopamine receptor model” (J Med Chem, 1990).
Active and inactive are the calls of the source. The rule behind the calls is not given here.

Columns and labels:
[1] = system: Rattus norvegicus; experiment: DOPA accumulation in normal rat cortex at of 50 umol/kg expressed as percent of control; format: functional
[2] = system: Rattus norvegicus; experiment: DOPA accumulation in reserpine-pretreated rat limbic region after subcutaneous administration of 50 umol/kg; Range is 1.1-6.5; format: functional; settings: Limbic system, sc
[3] = system: Rattus norvegicus; experiment: Locomotor activity in reserpine-pretreated rat at the dose of 50 umol/kg; Accumulation counts/30 min; format: functional
[4] = system: Rattus norvegicus; experiment: DOPA accumulation in reserpine-pretreated rat striatal region after subcutaneous administration of 50 umol/kg; Range is 1.7-4; format: functional; settings: sc
[5] = system: Rattus norvegicus; experiment: DOPA accumulation in normal rat striatal region at of 50 umol/kg expressed as percent of control; format: functional
[6] = target: T1, D(2) dopamine receptor (Rattus norvegicus, UniProt P61169); experiment: In vitro inhibition of [3H]spiperone binding to Dopamine receptor D2 in rat striatal membranes; format: cell membranes, Membrane
T1 sequence (P61169 whole entry): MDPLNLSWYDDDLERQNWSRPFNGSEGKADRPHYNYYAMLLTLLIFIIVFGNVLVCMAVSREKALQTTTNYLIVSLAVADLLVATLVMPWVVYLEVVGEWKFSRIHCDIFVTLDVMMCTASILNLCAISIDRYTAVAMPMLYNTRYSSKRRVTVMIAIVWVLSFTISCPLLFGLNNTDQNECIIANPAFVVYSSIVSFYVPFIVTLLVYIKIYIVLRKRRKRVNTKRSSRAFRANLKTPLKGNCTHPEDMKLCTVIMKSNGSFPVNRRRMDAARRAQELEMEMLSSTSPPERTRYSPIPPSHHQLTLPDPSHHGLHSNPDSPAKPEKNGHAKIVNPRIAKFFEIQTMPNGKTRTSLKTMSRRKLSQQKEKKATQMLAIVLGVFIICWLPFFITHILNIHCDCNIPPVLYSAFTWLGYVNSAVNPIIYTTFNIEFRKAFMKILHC

[7] = system: Rattus norvegicus; experiment: DOPA accumulation in normal rat limbic region at 50 umol/kg expressed as percent of control; format: functional, Limbic system
[8] = system: Rattus norvegicus; experiment: Locomotor activity in normal rat at 50 umol/kg expressed as percent of control; format: functional
Procedure, shortened: (§1)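 Untreated rats were given the test drug sc. Locomotor activity was recorded with motility meters and expressed as percent of controls, with significance by Student's t test (p < 0.05).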

[9] = system: Rattus norvegicus; experiment: Locomotor activity in normal rat at 12.5 umol/kg expressed as percent of control; format: functional; procedure, shortened: as §1
[10] = target: T1, D(2) dopamine receptor; experiment: In vitro inhibition of [3H]N-0437 binding to Dopamine receptor D2 in rat striatal membranes; format: cell membranes, Membrane
[11] = system: Rattus norvegicus; experiment: DOPA accumulation in normal rat cortex at 100 umol/kg expressed as percent of control; format: functional
[12] = system: Rattus norvegicus; experiment: Locomotor activity in reserpine-pretreated ratat the dose of 50 umol/kg; Accumulation counts/30 min; format: functional
[13] = system: Rattus norvegicus; experiment: DOPA accumulation in normal rat limbic region at 100 umol/kg expressed as percent of control; format: functional, Limbic system
[14] = system: Rattus norvegicus; experiment: Locomotor activity in normal rat at 100 umol/kg expressed as percent of control; format: functional; procedure, shortened: as §1
[15] = system: Rattus norvegicus; experiment: DOPA accumulation in normal rat striatal region at 100 umol/kg expressed as percent of control; format: functional
[16] = system: Rattus norvegicus; experiment: Locomotor activity in normal rat at 25 umol/kg expressed as percent of control; format: functional; procedure, shortened: as §1
[17] = system: Rattus norvegicus; experiment: DOPA accumulation in normal rat limbic region at 12.5 umol/kg expressed as percent of control; format: functional, Limbic system
[18] = system: Rattus norvegicus; experiment: DOPA accumulation in reserpine-pretreated rat striatal region after subcutaneous administration of 50 umol/kg; Inactive; format: functional, organism-based
[19] = system: Rattus norvegicus; experiment: DOPA accumulation in reserpine-pretreated rat cortex after subcutaneous administration of 50 umol/kg; Inactive; format: functional, organism-based
[20] = system: Rattus norvegicus; experiment: DOPA accumulation in normal rat striatal region at 12.5 umol/kg expressed as percent of control; format: functional
[21] = system: Rattus norvegicus; experiment: DOPA accumulation in reserpine-pretreated rat limbic region after subcutaneous administration of 50 umol/kg; Inactive; format: functional, organism-based; settings: Limbic system
[22] = system: Rattus norvegicus; experiment: Locomotor activity in normal rat at 3.1 umol/kg expressed as percent of control; format: functional; procedure, shortened: as §1
[23] = system: Rattus norvegicus; experiment: DOPA accumulation in normal rat cortex at 12.5 umol/kg expressed as percent of control; Inactive; format: functional, organism-based
[24] = system: Rattus norvegicus; experiment: DOPA accumulation in normal rat striatal region at 50 umol/kg expressed as percent of control; Inactive; format: functional, organism-based
[25] = system: Rattus norvegicus; experiment: DOPA accumulation in normal rat limbic region at 50 umol/kg expressed as percent of control; Inactive; format: functional, organism-based; settings: Limbic system
[26] = system: Rattus norvegicus; experiment: DOPA accumulation in reserpine-pretreated rat limbic region after subcutaneous administration of 50 umol/kg; Range is 0.44-3.5; format: functional; settings: Limbic system, sc
[27] = system: Rattus norvegicus; experiment: DOPA accumulation in normal rat cortex at 50 umol/kg expressed as percent of control; format: functional
[28] = system: Rattus norvegicus; experiment: DOPA accumulation in normal rat striatal region at 50 umol/kg expressed as percent of control; format: functional
[29] = system: Rattus norvegicus; experiment: DOPA accumulation in normal rat cortex at 50 umol/kg expressed as percent of control; Inactive; format: functional, organism-based
[30] = system: Rattus norvegicus; experiment: Locomotor activity in reserpine-pretreated rat at the dose of 100 umol/kg; Accumulation counts/30 min; format: functional
[31] = system: Rattus norvegicus; experiment: DOPA accumulation in normal rat cortex at 27 umol/kg expressed as percent of control; Inactive; format: functional, organism-based
[32] = system: Rattus norvegicus; experiment: Locomotor activity in normal rat at 213 umol/kg expressed as percent of control; format: functional
[33] = system: Rattus norvegicus; experiment: DOPA accumulation in normal rat limbic region at 213 umol/kg expressed as percent of control; format: functional, Limbic system
[34] = system: Rattus norvegicus; experiment: DOPA accumulation in normal rat cortex at 213 umol/kg expressed as percent of control; Inactive; format: functional, organism-based
[35] = system: Rattus norvegicus; experiment: DOPA accumulation in reserpine-pretreated rat limbic region after subcutaneous administration; format: functional; settings: Limbic system, sc
[36] = system: Rattus norvegicus; experiment: Locomotor activity in reserpine-pretreated ratat the dose of 213 umol/kg; Accumulation counts/30 min; format: functional
[37] = system: Rattus norvegicus; experiment: DOPA accumulation in normal rat striatal region at 27 umol/kg expressed as percent of control; format: functional
[38] = system: Rattus norvegicus; experiment: DOPA accumulation in reserpine-pretreated rat cortex after subcutaneous administration; Inactive; format: functional, organism-based
[39] = system: Rattus norvegicus; experiment: DOPA accumulation in reserpine-pretreated rat striatal region after subcutaneous administration; format: functional; settings: sc
[40] = system: Rattus norvegicus; experiment: Locomotor activity in normal rat at 0.8 umol/kg expressed as percent of control; format: functional
[41] = system: Rattus norvegicus; experiment: DOPA accumulation in normal rat limbic region at 27 umol/kg expressed as percent of control; format: functional, Limbic system
[42] = system: Rattus norvegicus; experiment: DOPA accumulation in normal rat cortex at 0.8 umol/kg expressed as percent of control; Inactive; format: functional, organism-based
[43] = system: Rattus norvegicus; experiment: Locomotor activity in reserpine-pretreated ratat the dose of 13 umol/kg; Accumulation counts/30 min; format: functional
[44] = system: Rattus norvegicus; experiment: DOPA accumulation in normal rat limbic region at 0.8 umol/kg expressed as percent of control; format: functional, Limbic system
[45] = system: Rattus norvegicus; experiment: DOPA accumulation in normal rat striatal region at 0.8 umol/kg expressed as percent of control; format: functional
[46] = system: Rattus norvegicus; experiment: Locomotor activity in normal rat at 1.6 umol/kg expressed as percent of control; format: functional

In the case of Oc1cccc([C@H]2CCCN3CCCC23)c1 (some centres not stated), the Control [1] is reported as 37%, the ED50 [2] is reported as 1.1 µmol/kg and the Locomotor activity [3] is reported as 25. The ED50 [4] was 1.7 µmol/kg, the Control [5] was 46% and the IC50 [6] was 4900 nM. For the same compound, the Control [7] was 46%, the Control [8] was 83% and the Control [9] was 42%. The IC50 [10] was 45 nM.

CCCN(CCc1ccsc1)C1CCc2c(O)cccc2C1 (configuration not stated) showed an IC50 [6] of 8.8 nM and an IC50 [10] of 0.62 nM.

Work on Oc1cccc(C2CCCN3CCCCC23)c1 (configuration not stated) yielded a Control [11] of 48%, a Locomotor activity [12] of 14 and a Control [13] of 61%. The Control [14] was 142%, the Control [15] was 54% and the IC50 [6] was 13000 nM. It also gave an IC50 [10] of 580 nM.

For Oc1cccc(C2=CCCN3CCCCC23)c1 (configuration not stated), the Locomotor activity [12] was 8, the Control [16] was 51% and the Control [17] was 165%. The ED50 [18] was “inactive”, the ED50 [19] was “inactive” and the Control [20] was 200%. For the same compound, the ED50 [21] was “inactive”, the Control [22] was 82% and the IC50 [6] was 5300 nM. The Control [9] was 45%, the Control [23] was “inactive” and the IC50 [10] was 320 nM.

With Oc1cccc(C2CCCN3CCCC23)c1 (racemic) the Control [24] was “inactive”, the ED50 [19] was “inactive” and the Locomotor activity [3] was 13. The Control [25] was “inactive”, the ED50 [26] was 0.44 µmol/kg and the IC50 [6] was 3800 nM. For the same compound, the Control [27] was 57%, the Control [8] was 48% and the IC50 [10] was 75 nM.

Oc1cccc([C@@H]2CCCN3CCCC23)c1 (some centres not stated) showed a Control [28] of 245%, a Locomotor activity [3] of 21 and a Control [22] of 135%. The IC50 [6] was 6500 nM, the Control [7] was 153% and the Control [8] was 72%. The Control [29] was “inactive” and the IC50 [10] was 170 nM.

Compound O=C(O)C(=O)O.Oc1cccc(C2CCC3CCCCN3C2)c1 (configuration not stated) has a Control [11] of 62%, a Control [13] of 69% and a Control [14] of 220%. For the same compound, the Locomotor activity [30] was 262, the Control [15] was 56% and the IC50 [6] was 40000 nM. The IC50 [10] was 7900 nM.

CCCN1CCC[C@@H](c2cccc(O)c2)C1 [PRECLAMOL] was tested, and the Control [31] was “inactive”, the Control [32] was 40% and the Control [33] was 95%. The Control [34] was “inactive”, the ED50 [35] was 0.8 µmol/kg and the Locomotor activity [36] was 12. The Control [37] was 147%, the ED50 [38] was “inactive” and the ED50 [39] was 1.7 µmol/kg. It also gave a Control [40] of 74%.

CCCN1CCC[C@H](c2cccc(O)c2)C1 was tested, and the Control [41] was 40%, the Control [42] was “inactive” and the Control [31] was “inactive”. It also gave a Control [32] of 230%, an ED50 [35] of 1 µmol/kg and a Locomotor activity [43] of 78. The Control [37] was 45%, the ED50 [38] was “inactive” and the Control [44] was 86%. For the same compound, the Control [45] was 81%, the ED50 [39] was 1.3 µmol/kg and the Control [46] was 75%.
